High-throughput results from PubChem BioAssay.
FGF22 binding: FGF22 (human) thermal shift binding | Q9HCT0 | recombinant FGF22 thermal shift, SYPRO orange fluorescence; percent of sucrose octasulfate shift, DMSO zero | activity (Tm shift, normalised), % at 9.99 µM | actives 1.5% (n = 340,000);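 active = mean Tm shift, scaled 0 neutral to 100 positive control, at about 1.3% or above, every replicate too, limit read from the data; inconclusive = no clear call, values can overlap the other calls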
Target sequence (Q9HCT0 whole entry, looked up): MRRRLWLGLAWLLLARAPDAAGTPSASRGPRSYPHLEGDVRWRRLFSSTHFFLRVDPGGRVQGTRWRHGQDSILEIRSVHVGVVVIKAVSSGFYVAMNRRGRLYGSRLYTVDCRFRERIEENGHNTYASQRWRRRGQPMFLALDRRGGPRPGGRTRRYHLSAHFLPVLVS
FN deposit inh: fibronectin deposition inhibition | AH1F fibroblasts, Alexa488-fibronectin deposition fluorescence, overnight | inhibition, % at 12.6 µM | actives 0.086% (n = 350,000) | AID 743247;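 active = mean inhibition across replicates of 30% or more, regardless of how many single replicates reach that level; inconclusive = mean under 30% yet at least half of replicates reach 30%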;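 also: positive control wells lacked labelled fibronectin entirely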
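test system = AH1F fibroblasts assembling fluorescent fibronectin matrix | quantity = 10000 AH1F cells per well | buffer or medium = DMEM plus 2% serum, read in PBS | doses = single dose, pinned | incubation = 1 h cell attachment, overnight exposure to compound and label | detection = fluorescence at 485 nm excitation, 525 nm emission | read-out basis = inhibition from reduced deposited-fibronectin fluorescence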
SIRT5 block: sirtuin-5 (human) deacylase inhibition; Purified SirT5, succinyl-peptide AMC, trypsin-coupled fluorescence; inhibition, % at 15 µM; actives 1.1% (n = 330,000); AID 652115; in the data active = inhibition above about 15%; inconclusive = no clear call, values can overlap the other calls
Target sequence (Q9NXA8 whole entry, looked up): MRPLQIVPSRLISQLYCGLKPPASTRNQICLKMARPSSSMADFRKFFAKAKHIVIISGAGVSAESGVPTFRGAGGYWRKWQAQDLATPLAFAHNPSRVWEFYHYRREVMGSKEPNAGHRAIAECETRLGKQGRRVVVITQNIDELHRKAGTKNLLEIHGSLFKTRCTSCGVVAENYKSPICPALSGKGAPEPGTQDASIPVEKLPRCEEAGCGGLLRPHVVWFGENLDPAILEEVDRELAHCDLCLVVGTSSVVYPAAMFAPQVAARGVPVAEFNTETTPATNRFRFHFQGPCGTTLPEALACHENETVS
ARNT-TACC3 inh: disrupts binding between human ARNT and TACC3. Q9Y6A5. AlphaScreen His-ARNT PAS-B/GST-TACC3 binding, luminescence; TACC3 fragment carries E629A point mutation. inhibition, % at 9.99 µM. actives 0.66% (n = 390,000);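 active = mean inhibition of replicates at least 50% and at least half of replicates each reaching 50%; inconclusive = half or more replicates reach 50% but mean below 50%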;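 also: 0% = complete ARNT plus TACC3 wells and 100% = ARNT alone without TACC3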
DENV2 CPE: inhibitors of DENV2 cytopathic effect. DENV2-infected cells, cytopathic effect rescue, plate reader. CPE inhibition, % at 9.99 µM. actives 1.7% (n = 350,000). AID 651640; in the data active = CPE inhibition above about 20%, passing the limit was not always enough; inconclusive = no clear call, values can overlap the other calls; tested in BHK-21 cells;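 also: 0% = median of neutral control wells and 100% = median of positive control wells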
XiGFP reactiv: activators of X-chromosome reactivation in mouse fibroblasts | XiGFP mouse fibroblasts, % GFP-positive cells imaging, 3 d; cells co-treated with 5-aza-dC sensitizer; scaled so ellipticine positive control = 100% | activation, % at 7.58 µM | actives 0.055% (n = 360,000) | AID 743238;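 active = mean normalized replicate activation at least 10% and every replicate at or above 10%; inconclusive = only one of the two criteria met; inactive = mean below 10% and not all replicates reach 10%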;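 also: 0% = median of on-plate neutral control wells and 100% = ellipticine 6 µM median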
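material = 68-5-11 XiGFP fibroblast line | medium = DMEM plus 5-aza-dC sensitizer | schedule = 3 days compound exposure | benchmarks = positive control ellipticine, 6 µM final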
* hit, by the source's call; ? = inconclusive; . = not tested or not shown. The list is not random: actives were taken first. Their share in the collection is about 3.8%.

SMILES | FGF22 binding | FN deposit inh | SIRT5 block | ARNT-TACC3 inh | DENV2 CPE | XiGFP reactiv
COc1ccc(NC(=O)N2CCCCN3[C@H](CO)[C@@H](c4ccc(C#Cc5ccccn5)cc4)[C@H]3C2)cc1 | . | -6 | . | . | . | 0
CCOc1ccc(N2C(=O)C3C(c4ccc(O)cc4)NC(CCSC)(C(=O)OC)C3C2=O)cc1 (configuration not stated) | 44* | 6 | -5 | . | -3 | 0
O=C(c1cccc(F)c1)N1CC2(C1)[C@@H](c1ccccc1)[C@@H](CO)N2C(=O)C1CCC1 | . | -2 | 2 | . | -5 | 0
CCOc1ccc2nc(NC(=O)CN3CCN(C)CC3)sc2c1 | . | . | . | 9 | . | .
C[C@H](CO)N1C[C@H](C)[C@@H](CN(C)C(=O)C2CCCCC2)OCCCC[C@H](C)Oc2ccc(NC(=O)Nc3ccc4c(c3)OCO4)cc2C1=O | 0 | . | 16* | 7 | -8 | 0
CC(=O)Nc1ccc2c(c1)C(=O)N(C)[C@H]1CC[C@@H](CC(=O)NCc3ccc4c(c3)OCO4)O[C@@H]1CO2 | 0 | -2 | . | -11 | 20 | 0
CC(C)C#Cc1ccc([C@@H]2[C@@H](CO)N3CCCCN(S(=O)(=O)Cc4ccccc4)C[C@H]23)cc1 | 0 | . | 2 | 3 | 3 | 0
CCCCCCCC/C=C\CCCCCCCC(=O)NCCO | 0 | 9 | 4 | -2 | ? | 0
O=C(Nc1cccc(C(F)(F)F)c1)c1ccc(-n2cncn2)nc1 | 43* | -3 | 12 | -2 | 11 | 0
C[C@H](CO)N1C[C@H](C)[C@@H](CN(C)C(=O)Nc2ccccc2)OCCCC[C@H](C)Oc2ccc(NC(=O)Cc3ccccc3)cc2C1=O | -1 | -19 | -1 | -9 | 8 | 0
CC(CC(=O)OCC(=O)NC1CCS(=O)(=O)C1)c1ccccc1 (configuration not stated) | 43* | 4 | . | 2 | -1 | 0
CCCNC(=O)C[C@H]1CC[C@@H]2[C@H](COc3ccc(NC(=O)c4cccc(OC)c4)cc3C(=O)N2C)O1 | 0 | . | 1 | -1 | 15 | 0
OC[C@@H]1[C@H](c2ccccc2)C2(CN(Cc3nccs3)C2)N1CCC(F)(F)F | 0 | . | -2 | . | 25* | 0
Cc1occc1-c1n[nH]c(=S)n1C | 43* | -4 | 0 | -6 | 8 | 0
COc1ccc(CNC(=O)c2cc(=O)c3cc(C)cc(C)c3o2)cc1 | 0 | -4 | 24* | 5 | ? | 0
Cc1ccc(-c2cnc3c(c2)C(=O)N([C@@H](C)CO)C[C@H](C)[C@@H](CN(C)C(=O)Cc2cccnc2)O3)cc1 | 0 | -3 | 3 | -33 | -16 | -1
Cc1ccccc1-c1ccc([C@H]2[C@@H](CO)N3CCCCN(C(=O)c4cccnc4)C[C@H]23)cc1 | 0 | . | -7 | -11 | 7 | 0
COc1ccc(NC(=O)Nc2ccc3c(c2)C(=O)N([C@@H](C)CO)C[C@H](C)[C@H](CN(C)Cc2ccc(Oc4ccccc4)cc2)O3)cc1 | -1 | . | 0 | 5 | 10 | 0
CO[C@@H]1CN(C)C(=O)c2cc(NS(C)(=O)=O)ccc2OC[C@H](C)N(Cc2ccccc2)C[C@@H]1C | 0 | -9 | -5 | 3 | 0 | 0
CN(C)CC(=O)Nc1ccc2c(c1)[C@@H]1C[C@H](CC(=O)NCC3CC3)O[C@H](CO)[C@@H]1O2 | -1 | 0 | 12 | 3 | ? | 0
Cc1cc(Cl)ccc1OC(C)C(=O)Nc1ccc(C(=O)Nc2ccccc2C(=O)O)cc1 (configuration not stated) | 1.4* | . | 9 | 2 | 19 | 0
Cc1ccc(S(=O)(=O)Nc2ccc3c(c2)C(=O)N([C@@H](C)CO)C[C@@H](C)[C@H](CN(C)S(=O)(=O)c2ccc(Cl)cc2)O3)cc1 | 0 | . | 1 | . | -6 | 0
COc1cc(NC(=O)CSCC(=O)N(C)C2CCCCC2)cc(OC)c1 | 0 | 2 | 1 | 1 | ? | 0
CCOc1ccc(C2=CC(=O)C[C@H](c3ccc(OC)cc3)C2)cc1 | 0 | -1 | -4 | 1 | 26* | 0
COC(=O)C(CC(C)C)N(Cc1cc(OC)cc(OC)c1)S(=O)(=O)c1ccccc1Br (configuration not stated) | 1 | -10 | 0 | 5 | ? | 0
SMILES | FGF22 binding | FN deposit inh | SIRT5 block | ARNT-TACC3 inh | DENV2 CPE | XiGFP reactiv
CS(=O)(=O)N1[C@H](CO)[C@@H](c2ccc(C#CC3CC3)cc2)[C@@H]1C#N | 0 | -7 | 2 | 38 | 26* | 0
COc1cc2sc3ccc(C#Cc4ccccn4)cc3c(=O)c2cc1OC | 0 | 5 | . | -16 | 23* | 0
CN(CCc1ccccn1)C(=O)CC1C(=O)NCCN1Cc1ccc(-c2ccccc2)cc1 (configuration not stated) | 44* | -4 | 0 | -3 | 1 | 0
C[C@@H]1CCCCO[C@@H](CN(C)C(=O)Cc2ccccc2)[C@H](C)CN([C@@H](C)CO)C(=O)c2cc(NS(=O)(=O)c3cn(C)cn3)ccc2O1 | 0 | . | 7 | 16 | -11 | 0
CCN1/C(=C/c2ccc3cc(C)ccc3[n+]2CC)Sc2ccccc21 | 0 | -58 | 6 | 14 | . | 448*
O=C1COc2ccc(-c3n[nH]c(=O)c4ccccc34)cc2N1 | 43* | 12 | 0 | -3 | 4 | 0
CS(=O)(=O)N1C[C@@H]2N[C@H](C1)[C@@H]2c1ccc(-c2ccccc2)cc1 | 0 | 4 | . | . | 100* | 0
COc1ccc(-c2cnc3c(c2)C(=O)N([C@@H](C)CO)C[C@H](C)[C@@H](CN(C)S(C)(=O)=O)O3)cc1 | 0 | -4 | -3 | -9 | 9 | 0
CCC(=O)N1CC2(C1)CN(C(=O)Nc1ccccc1F)[C@H](CO)c1c2c2ccc(OC)cc2n1C | 0 | . | -6 | . | ? | 0
Cc1ccc(N(CC(=O)N2CCCCCC2)S(C)(=O)=O)cc1Cl | 0 | -1 | 6 | 0 | -5 | 0
O=C(NNC(=O)c1ccccc1C(=O)O)c1ccc(-c2ccccc2)cc1 | 43* | 11 | -1 | . | 10 | 0
O=C(Oc1ccc(Br)cc1)c1n[nH]c(=O)c2ccccc12 | 43* | -2 | 1 | -10 | -6 | 0
CC1CN(CCOc2ccccc2-c2ccccc2)CC(C)O1 (configuration not stated) | 0 | -12 | 31* | -1 | -1 | 1
